We go through one molecule from publication PMC3288537 (ACS Chemical Biology, 2011).

As usually defined, the IC50 is the concentration that gives 50% inhibition.

Data set [1] is described as follows: Serum concentration in mice after i.p. injection. In kind it is in vivo. As to conditions: i.p. 3 mg/kg. The essentials:
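Mice dosed i.p. at 3 mg/kg with test compound. Blood serum collected 5, 20, 60 and 120 min after injection for measurement of compound concentration.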

A further data set addresses T1, TCPTP (Homo sapiens, UniProt P17706).
T1 sequence (P17706 1-415): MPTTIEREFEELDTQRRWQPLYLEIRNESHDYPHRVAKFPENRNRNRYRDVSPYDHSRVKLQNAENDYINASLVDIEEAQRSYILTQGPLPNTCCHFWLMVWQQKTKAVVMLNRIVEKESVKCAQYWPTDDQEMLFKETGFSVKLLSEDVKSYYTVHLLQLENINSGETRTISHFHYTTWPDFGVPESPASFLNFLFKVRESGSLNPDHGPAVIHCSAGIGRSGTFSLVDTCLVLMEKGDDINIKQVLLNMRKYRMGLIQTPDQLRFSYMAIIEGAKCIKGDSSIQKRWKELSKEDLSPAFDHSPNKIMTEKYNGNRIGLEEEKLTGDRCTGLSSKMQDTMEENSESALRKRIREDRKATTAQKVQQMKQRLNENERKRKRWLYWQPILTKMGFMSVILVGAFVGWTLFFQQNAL
Kind of data set: Dose-response OMFP phosphatase assay, TCPTP. As to conditions: read-out: IC50 TCPTP; OMFP substrate. In kind it is biochemical. The essentials: (§1)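 Ten-point 2-fold dilution series of test compound prepared in DMSO. Fluorescence (ex 485/em 528 nm) read in kinetic mode over 10 min; progress-curve slopes taken as activity. IC50 by nonlinear regression (sigmoidal, variable slope).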

The test system of data set [2] is ERK1/2 and p38 phosphorylation in splenocytes. Kind of data set: Immunoblot of phosphorylation levels in spleen of mice injected i.p. The conditions noted are these: mouse spleen, doses and time points used. It counts as in vivo, C57B6 mice. The essentials:
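C57B6 mice given test compound i.p. at 3 or 5 mg kg-1, or vehicle; spleens taken 3 h or 6 h later (3 mice per dose and time). Spleen sonicated in Tris pH 7.4 buffer with phosphatase and protease inhibitors; 800 × g supernatant used. Blotted for pS473-AKT, pS23-HePTP, pERK1/2 and pp38, normalised to total protein then GAPDH. ANOVA/Tukey or t-test.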

Another data set has as its target T2, CD45 (Homo sapiens, UniProt P08575).
T2 sequence (P08575 26-1306): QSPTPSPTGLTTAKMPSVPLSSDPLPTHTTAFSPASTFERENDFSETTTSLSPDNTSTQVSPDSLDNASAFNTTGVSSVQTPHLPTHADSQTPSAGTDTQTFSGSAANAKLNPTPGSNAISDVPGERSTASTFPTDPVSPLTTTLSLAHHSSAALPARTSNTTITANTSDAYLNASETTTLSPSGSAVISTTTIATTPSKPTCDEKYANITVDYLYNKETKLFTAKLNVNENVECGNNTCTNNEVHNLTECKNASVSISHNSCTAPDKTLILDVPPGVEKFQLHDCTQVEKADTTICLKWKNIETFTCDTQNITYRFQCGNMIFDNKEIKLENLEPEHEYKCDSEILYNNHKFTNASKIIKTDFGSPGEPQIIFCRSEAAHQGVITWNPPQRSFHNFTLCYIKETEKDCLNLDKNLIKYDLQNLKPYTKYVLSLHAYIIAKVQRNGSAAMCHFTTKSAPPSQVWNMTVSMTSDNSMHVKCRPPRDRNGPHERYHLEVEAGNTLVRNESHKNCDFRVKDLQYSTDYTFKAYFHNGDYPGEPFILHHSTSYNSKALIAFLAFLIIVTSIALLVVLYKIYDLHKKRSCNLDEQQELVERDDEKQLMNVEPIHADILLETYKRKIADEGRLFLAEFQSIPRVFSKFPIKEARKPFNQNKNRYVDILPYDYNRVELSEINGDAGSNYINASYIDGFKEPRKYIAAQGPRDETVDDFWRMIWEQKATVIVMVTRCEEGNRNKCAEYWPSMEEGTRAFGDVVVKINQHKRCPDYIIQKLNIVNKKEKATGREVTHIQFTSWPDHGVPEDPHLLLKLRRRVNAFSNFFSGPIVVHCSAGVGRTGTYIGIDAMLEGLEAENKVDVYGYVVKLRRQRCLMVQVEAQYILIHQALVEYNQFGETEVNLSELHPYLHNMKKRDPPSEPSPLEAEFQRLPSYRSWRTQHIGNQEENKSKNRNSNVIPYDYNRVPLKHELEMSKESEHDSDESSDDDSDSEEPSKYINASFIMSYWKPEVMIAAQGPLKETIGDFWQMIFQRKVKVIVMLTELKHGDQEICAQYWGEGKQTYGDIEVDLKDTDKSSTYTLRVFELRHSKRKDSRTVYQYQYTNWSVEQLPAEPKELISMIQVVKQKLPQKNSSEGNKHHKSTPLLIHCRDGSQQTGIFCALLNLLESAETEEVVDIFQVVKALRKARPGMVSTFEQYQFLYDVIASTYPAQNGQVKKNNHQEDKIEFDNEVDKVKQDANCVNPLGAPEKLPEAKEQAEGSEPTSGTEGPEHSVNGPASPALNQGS
The data set can be described thus: Dose-response OMFP phosphatase assay, CD45. As to conditions: read-out: IC50 CD45; OMFP substrate. In kind it is biochemical. The method, boiled down:
as §1

The next data set addresses T3, PTP1B (Homo sapiens, UniProt P18031).
T3 sequence (P18031 1-435): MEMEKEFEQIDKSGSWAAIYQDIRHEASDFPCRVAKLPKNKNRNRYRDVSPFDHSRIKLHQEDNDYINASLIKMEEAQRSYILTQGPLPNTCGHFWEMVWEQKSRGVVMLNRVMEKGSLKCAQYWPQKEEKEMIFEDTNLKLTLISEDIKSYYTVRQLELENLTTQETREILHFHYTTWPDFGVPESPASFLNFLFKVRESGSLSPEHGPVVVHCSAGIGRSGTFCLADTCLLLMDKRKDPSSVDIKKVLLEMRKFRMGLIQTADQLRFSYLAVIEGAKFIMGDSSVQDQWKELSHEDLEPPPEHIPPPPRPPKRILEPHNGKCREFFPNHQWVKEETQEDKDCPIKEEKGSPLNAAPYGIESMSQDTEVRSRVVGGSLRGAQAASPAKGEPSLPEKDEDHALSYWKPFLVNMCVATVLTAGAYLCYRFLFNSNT
The data set can be described thus: Dose-response OMFP phosphatase assay, PTP1B. In kind it is biochemical. As to conditions: read-out: IC50 PTP1B; OMFP substrate.

“And” between values parts separate entries of the source, which are not always exact repeats. Equal entries are not always repeated.

Take `O=C(O)c1ccccc1-c1ccc(/C=c2\sc3nc4cc(Br)cnc4n3c2=O)o1` [Compound 1]: the “serum concentration (peak)” value in data set [1] (20 min, 3 mg/kg) was 1240 ± 170 nM and 1240 nM. In data set [1] (2 h), this molecule gave a serum concentration of 18 ± 10 nM. Moreover, the IC50 at TCPTP came to 1 µM; on CD45, 3.1 µM; on PTP1B, 1.7 µM. Moreover, the AKT phosphorylation levels result in data set [2] is listed as “no change”. Also, in data set [2], the “phospho-HePTP (pS23) levels” value was “No changes”.
